Assay results collected from several papers.
Lines come from different studies, so protocols differ.
Target: Serine/threonine-protein kinase VRK2 (VRK2, Homo sapiens, UniProt Q86Y07)

The remaining binding of `COc1cnc(Nc2cccc(S(N)(=O)=O)c2)nc1N1CCN(c2ccccc2)CC1` is reported as 69% (binding; competition with immobilised ligand; 1 µM).
`COc1ncc2cc3ccccc3nc2c1C#N` has a remaining binding of 98% (cell-free assay; competition with immobilised ligand; 5 µM).
With `CN(CCCC(F)(F)F)c1nccc(-c2cnn3ncccc23)n1` the remaining binding was 100% (binding; 1 µM).
`NS(=O)(=O)c1cc(NC(=O)Cc2ccccc2)ccc1Oc1cccc(Cl)c1` has a remaining binding of 100% (cell-free assay; competition with immobilised ligand; 1 µM).
The remaining binding of `Cc1cnc(Nc2ccc(C(=O)N3CCC(N4CCCC4)CC3)cc2)nc1-c1cc2ccccc2s1` is reported as 81% (binding; competition with immobilised ligand; 1 µM).
The remaining binding of `Cc1c(NC(=O)c2cc(C(N)=O)nc3cc(F)ccc23)c(C(F)(F)F)nn1Cc1ccc(C(C)(C)C)cc1` is reported as 95% (cell-free assay; competition with immobilised ligand; 1 µM).
For `Nc1ncc2c(n1)-c1c([nH]c3ccc(C#CC4CC4)cc13)CCCC2`, the remaining binding was 100% (binding; competition with immobilised ligand; 1 µM).
With `Cc1cnn2ncc(-c3ccnc(N(C)C)n3)c2c1` the remaining binding was 96% (binding; 1 µM).
`COc1cnc(Nc2cccc(S(N)(=O)=O)c2)nc1N1CCN(c2ccccc2)C(=O)C1` gave a remaining binding of 89% (binding; competition with immobilised ligand; 1 µM).
The remaining binding of `N[C@@H]1CCN(c2nccc(-c3cnn4ncccc34)n2)C1` is reported as 100% (binding; 1 µM).
`O=C(NCC1CCOCC1)c1n[nH]cc1NC(=O)c1c(F)cccc1F` has a remaining binding of 100% (binding; competition with immobilised ligand; 1 µM).
The remaining binding of `CNC(=O)Nc1ccc2c(c1)CC[C@@]21OC(=O)N(CC(=O)N(Cc2ccc(F)cc2)[C@@H](C)C(F)(F)F)C1=O` is reported as 91% (cell-free assay; competition with immobilised ligand; 1 µM).
The remaining binding of `CN(C)c1nccc(-c2cnn3ncccc23)n1` is reported as 80% (binding; 1 µM).
`C[C@@H](c1ccc(-n2cnc3c(N)ncnc32)cc1)N1CCc2nn(C)c(Cc3ccccc3)c2C1=O` gave a remaining binding of 47% (binding; competition with immobilised ligand; 0.1 µM).
For `COc1ccnn2ncc(-c3ccnc(N(C)C)n3)c12`, the remaining binding was 100% (binding; 1 µM).
`O=C(NCCCN1CCOCC1)c1ccc(Nc2ncc(Cl)c(-c3ccc(Cl)s3)n2)cc1` has a remaining binding of 64% (binding; competition with immobilised ligand; 1 µM).
The remaining binding of `CC1=C(C#N)C(c2ccc3c(c2)c(NC(=O)c2ccccc2C)nn3C)C(C#N)=C(C)N1` is reported as 72% (cell-free assay; competition with immobilised ligand; 1 µM).
With `O=C(c1ccc(Nc2ncc(Cl)c(-c3ccc(Cl)s3)n2)cc1)N1CCC(N2CCCC2)CC1` the remaining binding was 56% (binding; competition with immobilised ligand; 1 µM).
With `CC(=O)C1=C(C)N(c2cccc(C(F)(F)F)c2)C(=O)N[C@@H]1c1ccc(C#N)nc1` the remaining binding was 77.6% (cell-free assay; competition with immobilised ligand; 1 µM).
For `CN(c1nccc(-c2cnn3ncccc23)n1)C1CC1`, the remaining binding was 100% (binding; 1 µM).
`CC(C)CC(=O)N1CCc2nc(-c3ccc(Br)cc3)nc(N(C)Cc3ccccc3)c2C1` has a remaining binding of 77% (cell-free assay; competition with immobilised ligand; 0.1 µM).
The remaining binding of `C[C@H]1CCN(c2nccc(-c3cnn4ncccc34)n2)C1` is reported as 81% (binding; 1 µM).
